# Screening data (PubChem BioAssay)
# Only some compounds are listed: those with a hit (about 12% of all), similar ones and a draw of the others.
# L major viab: Leishmania major promastigote growth inhibition; 200,000 tested, 9% active; inhibition, % at 10 µM; Leishmania major promastigotes, resazurin fluorescence viability; in the data active = inhibition above about 50%;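 note: promastigotes grown with compound for 44 hours at 28 °C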
# ABCG2 inh: blocks JC-1 efflux by human ABCG2 transporter; Q9UNQ0; IgMXP3 cells, flow cytometry; inhibition, % at 6.6 µM; 190,000 tested, 0.1% active; AID 1325;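 active = inhibition above 80%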;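 note: 0% = DMSO and 100% = nicardipine control wells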
# Target sequence (Q9UNQ0 whole entry, looked up): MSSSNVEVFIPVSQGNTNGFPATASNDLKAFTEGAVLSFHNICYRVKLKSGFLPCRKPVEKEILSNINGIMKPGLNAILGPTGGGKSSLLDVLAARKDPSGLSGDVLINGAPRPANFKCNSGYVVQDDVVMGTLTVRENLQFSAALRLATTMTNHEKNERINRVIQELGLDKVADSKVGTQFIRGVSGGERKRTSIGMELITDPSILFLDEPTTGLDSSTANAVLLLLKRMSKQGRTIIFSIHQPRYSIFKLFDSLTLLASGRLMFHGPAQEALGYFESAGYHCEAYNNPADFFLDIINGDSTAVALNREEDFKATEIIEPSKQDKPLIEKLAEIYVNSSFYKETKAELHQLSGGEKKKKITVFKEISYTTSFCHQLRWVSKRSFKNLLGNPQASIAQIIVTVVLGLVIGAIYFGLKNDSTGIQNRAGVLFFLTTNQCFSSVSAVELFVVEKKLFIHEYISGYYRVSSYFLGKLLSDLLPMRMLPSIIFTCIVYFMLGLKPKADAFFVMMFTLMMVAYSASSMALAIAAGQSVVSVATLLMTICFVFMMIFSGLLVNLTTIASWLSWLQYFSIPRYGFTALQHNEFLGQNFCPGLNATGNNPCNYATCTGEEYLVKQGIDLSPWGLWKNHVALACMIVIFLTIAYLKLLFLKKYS
#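 material = IgMXP3 (ABCG2) plus far-red-tagged CCRF-Adr (ABCB1) cells | amount = 3 million cells/mL, equal mix of both lines | also added = JC-1 transporter substrate | dosing = one concentration, 6.6 µM final | schedule = 10 min at 25 °C | measured by = flow cytometric JC-1 green MFI at 530 nm | read-out basis = percent efflux inhibition, scaled nicardipine 100% to DMSO 0%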
# ABCB1 block: blocks JC-1 efflux by human ABCB1 transporter; P08183; CCRF-Adr cells, flow cytometry; inhibition, % at 6.6 µM; 190,000 tested, 0.067% active; AID 1326; in the data active = inhibition above about 40%;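 note: 0% = vehicle and 100% = reference inhibitor; higher value means more JC-1 retained so stronger ABCB1 efflux block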
# WT yeast gro inh: growth inhibition of WT yeast, mitochondrial fusion screen; inhibition, % at 10 µM; 190,000 tested, 2.1% active; mitochondrial fusion phenotypic screen, WT strain; in the data active = inhibition above about 58%; tested in S. cerevisiae
# RAM inhibit: inhibitors of the yeast RAM network; inhibition, % at 50 µM; S. cerevisiae dse1pr::URA3 reporter, 5-FOA growth OD615, 2 d; analog-sensitive cbk1-as2 kinase mutant strain; AID 868; 190,000 tested, 1.8% active;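 active = inhibition above a set limit, 3 SD over mean compound inhibition, cut at about 8.4% in these data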;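 note: 0% = DMSO-only wells with no growth and 100% = 10 µM 1-NA-PP1 full growth; inhibition rescues growth on 5-FOA so higher OD means more RAM inhibition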
# The depositor's hits bear a star; / = no result given.
SMILES,L major viab,ABCG2 inh,ABCB1 block,WT yeast gro inh,RAM inhibit
Nc1[nH]nc2nc3ccccc3cc12,-5,0,-1,-7,1
Cc1ccc(NCCC#N)cc1C,50*,2,1,12,2
Cc1cc(C(=O)CCl)c(C)n1CCc1ccccc1,100*,4,1,24,0
CCC(=O)Nc1ccccc1C(=O)C(=O)Nc1ccccc1,46,16,1,-2,1
Cc1cccc(C)c1OCc1nnc(NC(=O)CSc2ccc(Cl)cc2)s1,59*,5,0,-11,6
O=C(c1ccc(Cl)cc1)C1CCN(C(=O)NC2CCCCC2)CC1,52*,1,0,19,0
O=C(NCCCN1CCOCC1)c1ccc(CS(=O)(=O)Cc2ccc(Cl)cc2)o1,3,3,1,-19,2
CCOC(=O)N1CCN(C(=O)c2c(N)no[n+]2[O-])CC1,9,0,0,2,3
O=C(CN1CCCc2ccccc21)NCCc1ccc(F)cc1,17,2,0,4,0
CCn1c(SCC(=O)Nc2oc(-c3ccccc3)c(-c3ccccc3)c2C#N)nnc1-c1ccco1,-5,0,0,4,8.8*
FC(F)(F)c1cccc(CN2CCC(c3cc(-c4cccs4)n[nH]3)CC2)c1,13,2,2,21,0
C=C(C)CN(CC)C(=O)CC1C(=O)NCCN1C (stereo not given),0,1,0,-5,-1
O=c1c2ccccc2nc(SCc2nc(-c3ccccc3)no2)n1-c1ccc(F)cc1,87*,4,1,17,5
N#CC1=C(N)NC(SCc2ccc(F)cc2)=C(C#N)C12CCCCC2,99*,4,0,9,4
NNC(=O)c1cccc(COc2cccc(Br)c2)c1,0,-1,0,73*,0
O=[N+]([O-])c1ccc(COc2cccc(CNc3ccc(F)cc3)c2)cc1,6,2,0,48,9.9*
CCOC(=O)c1c(NC(=O)C(C)Sc2cccc[n+]2[O-])sc2c1CCN(Cc1ccccc1)C2 (stereo not given),9,9,17,20,0
CCN1CCN(C(=S)c2ccc(-c3ccccc3)cc2)CC1,80*,10,1,8,0
Cc1cc(C)cc(NC(=O)COc2ccc3c(C)c(Cc4ccccc4)c(=O)oc3c2)c1,94*,-1,0,4,4
CC(=O)N1N=C(c2ccccc2O)OC1(C)CC(=O)Nc1ccccc1 (stereo not given),60*,-2,1,-17,-1
Cc1onc(-c2ccccc2)c1C(=O)NC(=S)NNC(=O)c1ccccc1O,67*,8,1,28,5
COC(=O)C1=C(C)N(c2ccc(C)c(C)c2)/C(=C/c2ccc(O)cc2)C1=O,99*,5,2,6,5
COCCOC(=O)C1=C(N)OC2=C(C(=O)CCC2)C1c1cccnc1 (stereo not given),-9,1,1,2,1
Cc1cc(Cl)cc(Cl)c1OCCOCCN(C)C,65*,1,0,-8,1
Cc1cc(NS(=O)(=O)c2ccc(NC(=O)c3cc(-c4cccnc4)nc4ccc(Cl)cc34)cc2)no1,-1,-1,0,10,1
SMILES,L major viab,ABCG2 inh,ABCB1 block,WT yeast gro inh,RAM inhibit
Cc1nc([N+](=O)[O-])c(Sc2nc3ccc([N+](=O)[O-])cc3[nH]2)n1Cc1ccccc1,54*,4,0,0,1
COCC(=O)NC1(c2nnnn2CCOC(=O)Nc2ccc(Cl)cc2)CCCCC1,-3,10,2,8,0
CCOC(=O)c1cc(CC)sc1/N=C/c1c(O)ccc2ccccc12,64*,-1,0,-6,3
COc1ccc(OCc2cccc(C(=O)NN)c2)cc1,-9,3,0,-9,1
Cc1cccc(NC(=O)C2CCCN2S(=O)(=O)c2cccc3cccnc23)c1 (stereo not given),-5,0,0,14,1
Clc1cccc(OCCN2CCOCC2)c1,7,2,0,0,2
C=CCn1c(C(C)NC(=O)c2cccc(C)c2)n[nH]c1=S (stereo not given),-3,3,-1,4,0
O=C(NCC(c1cccnc1)N1CCN(c2ccc(F)cc2)CC1)c1ccccc1 (stereo not given),89*,2,0,10,0
O=c1[nH][nH]c(-c2ccccc2O)c1C(C[N+](=O)[O-])c1ccc(Br)cc1 (stereo not given),100*,-3,-1,0,1
Cc1cccc(NC(=O)c2ccc([N+](=O)[O-])cc2Cl)n1,-3,9,0,3,1
CCOC(=O)C1(CCCc2ccccc2)CCN(C(=O)c2cnn(CC)c2)CC1,30,3,1,14,2
O=C(CSc1ccc(F)cc1)Nc1ccccc1Br,-3,1,0,11,11*
COc1ccccc1NC(=O)C1=C(C)N(c2ccccc2)C(=S)NC1c1cccc(C(F)(F)F)c1 (stereo not given),50,12,2,21,2
Cc1nc(C(F)(F)F)c(C(=O)N/N=C(\N)c2cccnc2)s1,-3,10,1,-6,2
COc1ccc(N(CCC#N)C(=O)/C(C#N)=C/c2cccs2)cc1,1,0,0,-6,0
O=C(CCC1CCCN(C(=O)c2ccc3c(c2)OCO3)C1)NCc1ccc(F)c(F)c1 (stereo not given),-5,0,0,-3,0
CCN(CC)S(=O)(=O)c1ccc(N2CCCC2)c(NC(=O)Cc2ccc(OC)cc2)c1,-2,1,2,4,3
NS(=O)(=O)c1ccc(CCNC(=O)CSc2nc3ccccc3c(=O)n2CCC(=O)N2CCCCC2)cc1,-4,0,0,-2,1
O=S(=O)(Nc1ccc(Cl)cc1)c1ccc(N2CCOCC2)c(NC(=S)NC2CC2)c1,-1,-1,-3,-3,5
O=C(/C=C/c1ccc(Cl)cc1)c1cccnc1,100*,2,0,10,1
O=C(c1cccs1)N(Cc1nc2sc3c(c2c(=O)[nH]1)CCCC3)C1CCCC1,11,10,11,61*,-1
COc1cc(C)c(NC(=O)C(=S)NCCc2ccccc2)cc1C,-1,6,0,5,1
CC(=O)N(Cc1cc(=O)[nH]c2ccccc12)c1cccc(C)c1,-3,3,0,65*,3
CCc1sc(C(=O)Nc2ccccc2N2CCOCC2)cc1C,4,4,1,28,1
COC(=O)C1CSC(C(=O)OC)N1C(=O)CN1CCN(c2ccc(OC)cc2)CC1 (stereo not given),-4,3,2,0,0
SMILES,L major viab,ABCG2 inh,ABCB1 block,WT yeast gro inh,RAM inhibit
O=C(Nc1ccc(Cl)cc1)c1csc(-c2ccncc2)n1,16,3,1,17,-1
N#Cc1ccc(NC(=O)Nc2ccc(Cl)cc2)cc1,28,0,0,63*,2
COc1ccc(N(C(=O)CCl)C(C(=O)NCCc2ccccc2)c2cccs2)cc1 (stereo not given),100*,1,1,55,1
O=C(Nc1ccc(N2CCOCC2)cc1)C1CCCN(S(=O)(=O)c2cccc(C(F)(F)F)c2)C1 (stereo not given),-3,10,2,-9,3
CCOC(=O)c1cccc2c(=O)c(C(=O)c3ccc(Cl)cc3)c(C(=O)OC)[nH]c12,31,-5,-1,9,2
O=C(CCc1nnc(C2(c3ccc(Cl)cc3)CCC2)o1)NCCCn1cccn1,-6,1,0,-2,1
